Test results published in PubChem BioAssay AID588760 (Johns Hopkins Ion Channel Center, 2011).
Calls of active or inactive are those of the source.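 The calls were made as follows: active = fitted dose response curve and peak inhibition of the Kir2.1 potassium channel above 30% at some dose; inactive = no dose response or no inhibition at any dose.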

Target: Inward rectifier potassium channel 2 (Mus musculus) (UniProt P35561)
Assay: Kir2.1 channel inhibition, specificity check, SAR follow-up, selectivity assay for KCNK9 inhibitor project, cell-based, FluxOR thallium flux, CRC round 3 (AID 588760)
Details: Kir2.1-expressing cells, 20 min; series mostly up to 30 µM; thallium flux ratio, lower = inhibition: at the top concentration
Procedure, shortened: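 Material: FluxOR-loaded Kir2.1 HEK293 cells | Times: 90 min dye load, 20 min compound, RT | Technique: Kinetic fluorescence of thallium-sensitive dye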

Chain of Inward rectifier potassium channel 2 (Mus musculus) (P35561 whole entry, looked up): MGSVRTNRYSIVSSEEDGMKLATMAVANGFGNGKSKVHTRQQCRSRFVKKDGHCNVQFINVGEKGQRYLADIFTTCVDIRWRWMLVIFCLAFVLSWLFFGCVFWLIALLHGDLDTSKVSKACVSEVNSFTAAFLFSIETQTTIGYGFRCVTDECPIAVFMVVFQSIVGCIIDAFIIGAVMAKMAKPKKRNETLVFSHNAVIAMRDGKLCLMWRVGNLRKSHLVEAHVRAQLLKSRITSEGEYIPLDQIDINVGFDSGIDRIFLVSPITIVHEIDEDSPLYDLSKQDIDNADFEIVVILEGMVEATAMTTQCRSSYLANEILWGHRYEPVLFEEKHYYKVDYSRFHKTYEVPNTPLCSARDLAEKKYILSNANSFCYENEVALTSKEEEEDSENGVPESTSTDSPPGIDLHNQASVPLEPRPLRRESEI

| SMILES | thallium flux ratio, lower = inhibition | outcome |
| --- | --- | --- |
| S=c1[nH]nc(-c2ccco2)n1C1CC2CCC1C2 (stereo unspecified) | 1.42 (inactive) | – |
| COc1ccccc1C(=O)Nc1cccc(NC(=O)c2cccc3ccccc23)c1 | 1.82 (inactive) | – |
| CC(C1CC2CCC1C2)n1c(-c2cccc(N(C)C)c2)n[nH]c1=S (stereo unspecified) | 1.34 (inactive) | – |
| COc1cccc(Cc2n[nH]c(=S)n2C(C)C2CC3CCC2C3)c1 (stereo unspecified) | 1.77 (inactive) | – |
| CC(C1CC2CCC1C2)n1c(SC(F)F)nnc1-c1ccco1 (stereo unspecified) | 0.755 (inactive) | – |
| CC(C1CC2CCC1C2)n1cnnc1-c1ccco1 (stereo unspecified) | 1.88 (inactive) | – |
| C[C@H](C1CCCCC1)n1c(-c2ccco2)n[nH]c1=S | 1.4 (inactive) | – |
| COc1cc(OC)cc(-c2n[nH]c(=S)n2C(C)C2CC3CCC2C3)c1 (stereo unspecified) | 1.79 (inactive) | – |
| CC(C1CC2CCC1C2)n1c(SCc2ccccc2)nnc1-c1ccco1 (stereo unspecified) | 1.08 (inactive) | – |
| COc1ccc(CCSc2nnc(-c3ccco3)n2C(C)C2CC3CCC2C3)cc1OC (stereo unspecified) | 0.848 (inactive) | – |
| CSc1nnc(-c2ccco2)n1C(C)C1CC2CCC1C2 (stereo unspecified) | 0.744 (inactive) | – |
| CC(C)c1ccccc1C(=O)Nc1cccc(NC(=O)c2ccccc2OC(F)(F)F)c1 | 1.83 (inactive) | – |
| COc1ccc(C(=O)CSc2nnc(-c3ccco3)n2C(C)C2CC3CCC2C3)cc1OC (stereo unspecified) | 1.32 (inactive) | – |
| CC(C1CC2CCC1C2)n1c(SCC#N)nnc1-c1cccs1 (stereo unspecified) | 1.26 (inactive) | – |
| CC(C1CC2CCC1C2)n1c(-c2ccco2)n[nH]c1=O (stereo unspecified) | 1.56 (inactive) | – |
| CC(C1CC2CCC1C2)n1c(-c2ccco2)nnc1C(F)(F)F (stereo unspecified) | 1.18 (inactive) | – |
| CC(C1CC2CCC1C2)n1c(-c2ccco2)n[nH]c1=S (stereo unspecified) | – | inactive |
| CC(C1CC2CCC1C2)n1c(-c2cccn2C)n[nH]c1=S (stereo unspecified) | 1.64 (inactive) | – |
| CC(C1CC2CCC1C2)n1c(-c2ccc(N(C)C)cc2)n[nH]c1=S (stereo unspecified) | – | inactive |
| COc1cccc(C(=O)CSc2nnc(-c3ccco3)n2C(C)C2CC3CCC2C3)c1 (stereo unspecified) | 1.4 (inactive) | – |
| CC(NC(=O)c1ccco1)C1CC2CCC1C2 (stereo unspecified) | 2.02 (inactive) | – |
